# Reference: ChEMBL document CHEMBL3407388, “Synthesis, anticancer activity and molecular docking studies on a series of heterocyclic trans-cyanocombretastatin analogues as antitubulin agents” (2015)
# Key:
# SR = test: Cytotoxicity against human SR cells assessed as growth inhibition after 48 hrs by SRB assay; type: functional
# CCRF-CEM = test: Cytotoxicity against human CCRF-CEM cells assessed as growth inhibition after 48 hrs by SRB assay; type: functional
# Method in brief: (§1)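 NCI 60-cell panel; compounds passing a single-dose screen (10−5 M, 48 h) were tested at five 10-fold dilutions (10−4 to 10−8 M) with 48 h drug exposure. GI50 is the molar concentration giving 50% reduction in net cell growth relative to cell numbers on day 0.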
# T47D = test: Cytotoxicity against human T47D cells assessed as growth inhibition after 48 hrs by SRB assay; type: functional
# NCI-H522 = test: Cytotoxicity against human NCI-H522 cells assessed as growth inhibition after 48 hrs by SRB assay; type: functional; conditions: NCI-H522, 48 h; method in brief: as §1
# SK-MEL-2 = test: Cytotoxicity against human SK-MEL-2 cells assessed as growth inhibition after 48 hrs by SRB assay; type: functional; conditions: SK-MEL-2, 48 h; method in brief: as §1
# MDA-MB-468 = test: Cytotoxicity against human MDA-MB-468 cells assessed as growth inhibition after 48 hrs by SRB assay; type: functional; conditions: MDA-MB-468, 48 h; method in brief: as §1
# CAKI-1 = test: Cytotoxicity against human Caki1 cells assessed as growth inhibition after 48 hrs by SRB assay; type: functional; conditions: CAKI-1, 48 h; method in brief: as §1
# SK-MEL-28 = test: Cytotoxicity against human SK-MEL-28 cells assessed as growth inhibition after 48 hrs by SRB assay; type: functional; conditions: SK-MEL-28, 48 h; method in brief: as §1
# NCI-H322M = test: Cytotoxicity against human NCI-H322M cells assessed as growth inhibition after 48 hrs by SRB assay; type: functional; method in brief: as §1
# COLO 205 = test: Cytotoxicity against human COLO205 cells assessed as growth inhibition after 48 hrs by SRB assay; type: functional; conditions: COLO 205, 48 h; method in brief: as §1
# Malme-3M = test: Cytotoxicity against human MALME-3M cells assessed as growth inhibition after 48 hrs by SRB assay; type: functional; method in brief: as §1
# HOP-62 = test: Cytotoxicity against human HOP62 cells assessed as growth inhibition after 48 hrs by SRB assay; type: functional; conditions: HOP-62, 48 h; method in brief: as §1
# ACHN = test: Cytotoxicity against human ACHN cells assessed as growth inhibition after 48 hrs by SRB assay; type: functional; method in brief: as §1
# MV4-11 = test: Anti-leukemic activity against human MV4-11 cells assessed as cell dead after 24 to 48 hrs by annexin V-FITC/7-AAD staining-based flow cytometric analysis; type: functional; conditions: read-out: LD50 (the source's name)
# Method in brief: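 MV4-11 cells grown in IMDM with 10% FBS, penicillin and streptomycin, seeded at 5 × 10^5/ml and treated. At 24 and 48 h they were stained with annexin V-FITC plus 1 μg/ml 7-AAD. Percent dead cells (annexin V+) was read by flow cytometry and expressed relative to the DMSO vehicle control.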
# HOP-92 = test: Cytotoxicity against human HOP92 cells assessed as growth inhibition after 48 hrs by SRB assay; type: functional; conditions: HOP-92, 48 h; method in brief: as §1
# A549 = test: Cytotoxicity against human A549 cells assessed as growth inhibition after 48 hrs by SRB assay; type: functional; conditions: A549, 48 h; method in brief: as §1
# [1] = Cytotoxicity against human UACC257 cells assessed as growth inhibition after 48 hrs by SRB assay; type: functional; conditions: UACC-257, 48 h
# [2] = Cytotoxicity against human EKVX cells assessed as growth inhibition after 48 hrs by SRB assay; type: functional; method in brief: as §1
# Tubulin (Homo sapiens) = Tubulin (Homo sapiens) (UniProt P68371+Q9H4B7+P0DPH7+P68366+Q13509+Q71U36+P04350+Q3ZCM7+P07437+P68363+Q9BQE3+Q6PEY2+Q13885+Q9BVA1+Q9BUF5); test: Inhibition of tubulin polymerization in human MV4-11 cells at 50 nM after 2 hrs by immunoblot analysis relative to control; type: cell-based
# Method in brief: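 MV4-11 AML cells were exposed for 2 h to 25, 50 or 100 nM compound. Free tubulin (supernatant) and polymerized tubulin (pellet) were separated and detected by anti-tubulin immunoblot.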
Structure (SMILES),GI50 (SR),GI50 (CCRF-CEM),GI50 (T47D),GI50 (NCI-H522),GI50 (SK-MEL-2),GI50 (MDA-MB-468),GI50 (CAKI-1),GI50 (SK-MEL-28),GI50 (NCI-H322M),GI50 (COLO 205),GI50 (Malme-3M),GI50 (HOP-62),GI50 (ACHN),CC50 (MV4-11),GI50 (HOP-92),GI50 (A549),GI50 [1],GI50 [2],inhibition (Tubulin (Homo sapiens))
COc1cc(/C(C#N)=C/c2coc3ccccc23)cc(OC)c1OC,681 nM,1410 nM,811 nM,261 nM,304 nM,237 nM,650 nM,1610 nM,19100 nM,449 nM,868 nM,6980 nM,1940 nM,4530 nM,3020 nM,665 nM,–,–,–
COc1ccc2[nH]cc(/C=C(\C#N)c3cc(OC)c(OC)c(OC)c3)c2c1,27 nM,64 nM,65 nM,86 nM,–,35 nM,72 nM,92 nM,44 nM,51 nM,5850 nM,133 nM,1660 nM,467 nM,83 nM,86 nM,10700 nM,485 nM,–
COc1cc(/C(C#N)=C/c2cc3ccccc3o2)cc(OC)c1OC,< 10 nM,24 nM,4340 nM,< 10 nM,< 10 nM,22 nM,< 10 nM,< 10 nM,< 10 nM,< 10 nM,59900 nM,< 10 nM,217 nM,47 nM,< 10 nM,< 10 nM,63200 nM,59 nM,> 50%
COc1cc(/C(C#N)=C/c2cc3ccccc3n2Cc2ccc(C#N)cc2)cc(OC)c1OC,–,136 nM,95200 nM,33 nM,528 nM,41 nM,35 nM,161 nM,465 nM,97 nM,–,92 nM,79 nM,369 nM,77 nM,76 nM,62 nM,–,–
COc1cc(OC)cc(/C(C#N)=C/c2nc3ccccc3s2)c1,402 nM,–,1180 nM,–,958 nM,2040 nM,482 nM,1980 nM,> 10000 nM,574 nM,699 nM,3350 nM,518 nM,4340 nM,534 nM,–,–,–,–
COc1ccc(/C(C#N)=C/c2c[nH]c3ccccc23)cc1OC,1450 nM,2740 nM,6830 nM,3050 nM,4700 nM,–,4340 nM,6250 nM,24300 nM,5310 nM,9910 nM,8690 nM,23700 nM,> 20000 nM,5260 nM,5160 nM,11900 nM,18500 nM,–
COc1cc(/C(C#N)=C/c2nc3ccccc3s2)cc(OC)c1OC,107 nM,55 nM,–,22 nM,287 nM,84 nM,47 nM,1810 nM,2290 nM,36 nM,515 nM,1930 nM,89 nM,233 nM,–,379 nM,> 100000 nM,–,–
COc1ccc(/C(C#N)=C/c2cc3ccccc3[nH]2)cc1OC,42 nM,62 nM,573 nM,49 nM,312 nM,350 nM,103 nM,1940 nM,735 nM,232 nM,–,–,82 nM,–,58 nM,114 nM,27000 nM,307 nM,–
COc1cc(/C(C#N)=C/c2c[nH]c3ccccc23)cc(OC)c1OC,22 nM,58 nM,58 nM,37 nM,–,41 nM,58 nM,90 nM,–,474 nM,12500 nM,82 nM,1760 nM,565 nM,1010 nM,78 nM,11300 nM,596 nM,–
COc1cc(OC)cc(/C(C#N)=C/c2c[nH]c3ccccc23)c1,33 nM,42 nM,–,27 nM,51 nM,51 nM,35 nM,81 nM,–,47 nM,–,273 nM,–,375 nM,68 nM,61 nM,–,478 nM,–
COc1ccc(/C(C#N)=C/c2cc3ccccc3o2)cc1OC,470 nM,777 nM,996 nM,438 nM,487 nM,421 nM,492 nM,3510 nM,6180 nM,404 nM,629 nM,2290 nM,12400 nM,> 20000 nM,1130 nM,520 nM,18000 nM,–,–
COc1cc(/C(C#N)=C/c2cc3ccccc3[nH]2)cc(OC)c1OC,< 10 nM,17 nM,2500 nM,< 10 nM,< 10 nM,22 nM,< 10 nM,–,–,16 nM,8280 nM,< 10 nM,< 10 nM,44 nM,< 10 nM,< 10 nM,1060 nM,1160 nM,> 50%
